Data set [1] concerns the target Hypoxia-inducible factor 1-alpha (Homo sapiens, UniProt Q16665). The data set can be described thus: Inhibition of hypoxia-induced HIF1alpha protein accumulation in human Hep3B cells treated for 30 mins measured after 12 hrs by Western blot analysis. Format: functional, cell-based. The conditions noted are these: for inhibition: Hep 3B2. In a few lines:
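Hep3B cells (DMEM, 10% FBS, 37 °C) were pretreated with a range of compound concentrations for 30 min, then kept 12 h under normoxia or hypoxia (1% O2, 94% N2, 5% CO2, 37 °C). HIF-1α was detected by western blot with a mouse monoclonal anti-HIF-1α antibody. Topoisomerase-1 was probed as the loading control.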
A general note: In western blotting, separated proteins are transferred to a membrane and probed.

Data set [2] is described as follows: Inhibition of NF-kappaB activity in human HeLa cells by SEAP reporter assay. Format: cell-based. In short, it runs like this:
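HeLa cells grown in DMEM with 10% FBS and penicillin/streptomycin at 37 °C, 5% CO2. NF-κB activity read by a secreted alkaline phosphatase (SEAP) reporter, with celastrol as positive control. Values are IC50s, mean ± SD from three experiments.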

In the next data set the test system is Hep 3B2. The data set can be described thus: Inhibition of hypoxia-induced VEGF protein secretion in human Hep3B cells after 16 hrs by ELISA. Format: functional, cell-based. In a few lines:
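Hep3B cells were seeded at 2 × 10^5 per well and exposed to a range of concentrations for 16 h under normoxia or hypoxia (1% O2, 5% CO2, 37 °C). VEGF in the culture supernatant was quantified with a DuoSet sandwich ELISA. 17-DMAG served as positive control. IC50s are mean ± SD from three experiments.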
(In an ELISA, binding on a coated surface is turned into a signal by an enzyme label.)

The nature of data set [3]: Cytotoxicity against human Hep3B cells after 24 hrs by MTT assay. The data set is classed as cell-based. The conditions noted are these: hep 3b2, 24 h.
A short description of data set [4]: Inhibition of hypoxia-induced HIF1alpha protein accumulation in human Hep3B cells treated for 30 mins measured after 12 hrs by Western blot analysis. The conditions noted are these: hep 3b2.

The term IC50 denotes the concentration that gives 50% inhibition.

On to `CC(=O)OC(C)(C)/C=C/C(=O)[C@](C)(O)[C@H]1[C@H](O)C[C@@]2(C)[C@@H]3CC=C4[C@H](C[C@H](O)C(=O)C4(C)C)[C@]3(C)C(=O)C[C@]12C` [CUCURBITACIN B], for which the inhibition entry in data set [1] was “Dose-dependent effect”. Besides, the IC50 stood at 61 nM in data set [2] and 310 nM in the data set on Hep 3B2.
As for `CC1=CC(=O)CC(C)(C)[C@@]1(O)/C=C/[C@@H](C)O` [BLUMENOL A], the IC50 in data set [1] turned out to be 15800 nM; in data set [2], 12300 nM; in the data set with Hep 3B2 it was 26200 nM. The Activity entry in data set [3] is reported as “Non-toxic”.
`CC1=C(O)C(=O)C=C2C1=CC=C1[C@@]2(C)CC[C@@]2(C)[C@@H]3C[C@](C)(C(=O)O)CC[C@]3(C)CC[C@]12C` [CELASTROL] had an IC50 in data set [2] of 150 nM.
On to `COc1cc(O)cc2c1/C(=C\c1ccc(O)cc1)C(=O)O2`, for which the values for the IC50 (in data set [1]; in data set [2]; in the data set on Hep 3B2) were 690 nM, 560 nM and 930 nM, respectively. For the same compound, in data set [1], the inhibition entry was “Dose-dependent effect”. For the same compound, the Activity entry in data set [3] is reported as “Non-toxic”.
With `COc1cc(/C=C/c2ccc(OC)c(O)c2)oc(=O)c1`, the IC50 was 810 nM in data set [1], 400 nM in data set [2] and 1040 nM in the data set on Hep 3B2. For the same compound, the inhibition result in data set [1] was “Dose-dependent effect”. Further, the Activity result in data set [3] is recorded as “Non-toxic”.
Compound `CC(=O)OC(C)(C)/C=C/C(=O)[C@](C)(O)[C@H]1[C@H](O)C[C@@]2(C)[C@@H]3CC=C4[C@@H](C[C@H](O)C(=O)C4(C)C)[C@]3(C)C(=O)C[C@]12C` [CUCURBITACIN B] showed an IC50 in data set [1] of 270 nM. Also, the Activity entry in data set [3] is recorded as “Non-toxic”.
As to `CO[C@H]1/C=C\C=C(/C)C(=O)NC2=CC(=O)C(NCCN(C)C)=C(C[C@@H](C)C[C@H](OC)[C@H](O)[C@@H](C)/C=C(\C)[C@@H]1OC(N)=O)C2=O` [ALVESPIMYCIN], inhibition in data set [4] was half-maximal at 57 nM (IC50).

The values above are taken from ChEMBL document CHEMBL1165938, “An isoaurone and other constituents from Trichosanthes kirilowii seeds inhibit hypoxia-inducible factor-1 and nuclear factor-kappaB” (J Nat Prod, 2010).
